The structures appear in SMILES notation.

The nature of the series: Toxicity liver stage against HepG2, at 10uM. Format: cell-based. Also on record: test concentration 10 uM, cell line HepG2-A16-CD81EGFP. The settings on record: human, HepG2-A16-CD81EGFP cells; read-out: INHIBITION
The procedure, abridged: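 Uninfected HepG2-A16-CD81EGFP cells, 3 × 10^3 per well, 1536-well, plated on prespotted compound at 10 μM final, parasite-free screening media added to match infected plates; puromycin 10 μM positive, DMSO 0.5% negative; run in parallel with 48 h PbLuc assay at 37 °C, 5% CO2; viability by CellTiter-Glo luminescence, normalized to controls.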

As for `CSc1ccc(OC(C)C(=O)Nc2cc(C)n[nH]2)cc1` (configuration not stated), the cytotoxicity at 10 µM turned out to be 8.64%.

As to `O=C(NCC1(N2CCOCC2)CCSC1)Nc1ccc(F)cc1` (configuration not stated), the cytotoxicity at 10 µM is -10.2%.

Turning to `CC(C)(CO)Nc1cc(-c2ccccc2)ncn1`, the cytotoxicity at 10 µM was -7.8%.

On to `Cc1n[nH]c(C)c1CCC(=O)N1CCC(O)(CN2CCN(C)CC2)C1` (configuration not stated), for which the cytotoxicity at 10 µM was -6.13%.

With `c1nc2n(c1CN1CCCCC1)CCN(C1CCOC1)CC2` (configuration not stated), the cytotoxicity at 10 µM was -152%.

Consider `CC(=O)N1CCC2(C1)c1ccccc1S(=O)(=O)N2C` (configuration not stated), for which the cytotoxicity at 10 µM worked out at 6.57%.

For `Cc1cc(C)nc(CN(C)C(=O)c2ccccc2C2CCNC2)c1` (configuration not stated), the cytotoxicity at 10 µM came to 1.64%.

Turning to `COCC(=O)N1CCC(c2nc3ccc(N4CCCC4)cn3n2)CC1`, the cytotoxicity at 10 µM was -15.4%.

Regarding `CC(C)(CO)CNC(=O)c1cc(-c2cc[nH]n2)n2ccccc12`, the cytotoxicity at 10 µM was found to be 20%.

For `Cn1cnnc1-c1cncc(NCc2cccc3c2OC(C)(C)C3)c1`, the cytotoxicity at 10 µM stood at 7.84%.

As to `CCc1cnc(CN(C)C2CCN(CCNS(=O)(=O)CC)C2)o1` (configuration not stated), the cytotoxicity at 10 µM worked out at 8.94%.

Regarding `O=C(Cc1cccc(F)c1)N1CCn2cc(Cn3cccn3)nc2C1`, the cytotoxicity at 10 µM is -84.3%.

As to `COc1cc(C(=O)NCCS(=O)(=O)N(C)C)c2ccccc2n1`, the cytotoxicity at 10 µM was -0.0932%.

With `CN(CCC#N)C(=O)Cn1nnnc1C(C)(C)C`, the cytotoxicity at 10 µM is -46.3%.

In the case of `COc1ncccc1C(=O)N1CCc2c(ncnc2N2CCOCC2)C1`, the cytotoxicity at 10 µM was -3.5%.

Consider `Cc1ccc(C)c(CN(C)Cc2nnc3ccccn23)c1`, for which the cytotoxicity at 10 µM was -10.5%.

In the case of `CCNC(=O)CN1CCC(OCC2CCCO2)CC1` (configuration not stated), the cytotoxicity at 10 µM was -3.78%.

On to `CCN(CC)c1nc(Nc2cccc(C(C)O)c2)nc2ccccc12` (configuration not stated), for which the cytotoxicity at 10 µM amounted to 37.6%.

As to `CSCC(CCO)NC(=O)Nc1ccc(Br)cc1` (configuration not stated), the cytotoxicity at 10 µM was -12.2%.

Turning to `CCC(O)CN(CC(=O)Nc1cc(C)no1)c1ccccc1` (configuration not stated), the cytotoxicity at 10 µM is -2.59%.

Regarding `COCC1CC2(CCN(C(=O)C3CCSCC3)CC2)CO1` (configuration not stated), the cytotoxicity at 10 µM is -8.93%.

Turning to `OCCOCCN1CCCC1c1cccc(Cl)c1` (configuration not stated), the cytotoxicity at 10 µM was -1.78%.

With `CCc1nc(C2CCCN2C(=O)c2ccc(N3CCCC3)nn2)no1` (configuration not stated), the cytotoxicity at 10 µM is -3.27%.

Take `Nc1ncc(C(=O)N2CCN(c3nccs3)CC2)cc1Cl`: the cytotoxicity at 10 µM is -3.78%.

Consider `Cc1nccn1-c1ccc(C(C)NCc2cccn2C)cc1` (configuration not stated), for which the cytotoxicity at 10 µM is 8.61%.

As for `COCCN1CCC2(CC1)CC(NCc1ccc(C)s1)c1ccccc12` (configuration not stated), the cytotoxicity at 10 µM is -121%.

Turning to `CS(=O)(=O)N1C[C@H]2CC[C@@H](C1)N(Cc1ccsc1)C2`, the cytotoxicity at 10 µM is 44.7%.

As to `Cc1ccc(-c2nnc(SCC(=O)O)n2-c2ccc(C)cc2)cc1`, the cytotoxicity at 10 µM was -3.53%.

For `Cc1cc(N2CCC3(CCC(=O)N(CCO)C3)CC2)nc(N(C)C)n1`, the cytotoxicity at 10 µM is -4.78%.

For the molecule `Cc1nc(C)c(CN2CCOC(CNc3cccnn3)C2)s1` (configuration not stated), the cytotoxicity at 10 µM is -1.71%.

In the case of `c1cnn(CC2CCCCN2Cc2noc(C3CC3)n2)c1` (configuration not stated), the cytotoxicity at 10 µM is -3.48%.

As for `COCCN1C[C@@H]2CN(Cc3ccc(F)cc3)C[C@@H]2C1=O`, the cytotoxicity at 10 µM was -0.744%.

For the molecule `CCN(C)C[C@@H]1CN(S(=O)(=O)c2ccc(OC)cc2)C[C@@H]1CO`, the cytotoxicity at 10 µM is 14.8%.

In the case of `CSCC(=O)Nc1ncc(I)cc1C`, the cytotoxicity at 10 µM was -4.7%.

With `CCOc1cccc(CNc2cncc(-n3cccn3)n2)c1`, the cytotoxicity at 10 µM is -0.363%.

For `CC(C)c1cc(C(=O)N2CCCN(Cc3ccccc3)CC2)n[nH]1`, the cytotoxicity at 10 µM is -5.41%.

Regarding `NC(=O)c1cnc(NC(=O)CCc2ccco2)c(Cl)c1`, the cytotoxicity at 10 µM came to 3.42%.

With `COc1cccc(N2CCN(Cc3nccn3C(C)C)CC2=O)c1`, the cytotoxicity at 10 µM was found to be 1.85%.

Consider `CCc1ccccc1OCCN1CC[C@@]2(O)CCNC[C@H]2C1`, for which the cytotoxicity at 10 µM is -160%.

Regarding `CCCOC1CCCN(c2nc(CC)nc3c2cnn3C)C1` (configuration not stated), the cytotoxicity at 10 µM was -3.29%.

With `CCNC(=O)c1cn(C(C)(C)C)c2ncccc12`, the cytotoxicity at 10 µM is -1.28%.

On to `CC1CN(C(=O)c2cccc(OCc3cscn3)c2)CCO1` (configuration not stated), for which the cytotoxicity at 10 µM was -9.86%.

For `Cc1ccccc1-n1cnc(Cl)c1CO`, the cytotoxicity at 10 µM is 8.48%.

As for `CCc1cccc2cc(CN)c(=O)[nH]c12`, the cytotoxicity at 10 µM stood at 3.54%.

As to `N#Cc1cc2c(=O)n(CC(O)Cc3ccccc3)ccc2[nH]c1=O` (configuration not stated), the cytotoxicity at 10 µM turned out to be 2.86%.

For `CCC(=O)Nc1ccc(C(C)NC(=O)COCCOC)cc1` (configuration not stated), the cytotoxicity at 10 µM is -7.71%.

For `CCCn1cc(C(=O)N2CCOC(c3nc(-c4cccs4)no3)C2)cn1` (configuration not stated), the cytotoxicity at 10 µM is -4.22%.

In the case of `CN1C(=O)C2(CCN(CC3CCC3)C2)c2ccccc21` (configuration not stated), the cytotoxicity at 10 µM was -71.3%.

With `CC(C)N1CCN(C(=O)c2ccc(Cn3ccccc3=O)o2)CC1`, the cytotoxicity at 10 µM is -13.1%.

Take `COc1c(Br)c(C(=O)NC2CC2)nn1C`: the cytotoxicity at 10 µM was found to be 3.18%.

As for `CC(C(=O)N1CCCN(Cc2ccc(C#N)cc2)CC1)n1cccn1` (configuration not stated), the cytotoxicity at 10 µM was -5.6%.

Take `Cn1cccc1C(=O)N1CCCn2nc(CCC(=O)NC3CC3)cc2C1`: the cytotoxicity at 10 µM was 5.45%.

Turning to `C[C@@H]1CN(C(=O)C2(Cn3cccn3)CC2)C[C@@]1(O)C1CCC1`, the cytotoxicity at 10 µM was 1.56%.

As to `Cc1cnc(C(=O)N2C[C@H]3CN(Cc4cccnc4)C[C@H]3C2)cn1`, the cytotoxicity at 10 µM worked out at 2.4%.

For `Cc1oc(C)c(C(=O)Nc2ccccn2)c1C`, the cytotoxicity at 10 µM is -9.78%.

Take `Cc1c(C(=O)O)cnn1-c1ccc(-c2nc(C3CC3)no2)cn1`: the cytotoxicity at 10 µM was determined as 0.88%.

Regarding `CC1(C(=O)N2CCOCC2)CN(Cc2ncc[nH]2)CCO1` (configuration not stated), the cytotoxicity at 10 µM was -11.3%.

Consider `O=C(c1ccco1)N1CCC2(CC1)C(=O)NCCN2CC1CC1`, for which the cytotoxicity at 10 µM came out at 4.3%.

Take `CCn1ncc(C(=O)NCCc2nc(-c3ccc(C)cc3)n[nH]2)c1C`: the cytotoxicity at 10 µM came out at 8%.

With `Cc1nnc2n1CCN(C(=O)C1CCC(n3cccc3)CC1)C2` (configuration not stated), the cytotoxicity at 10 µM is -1.05%.

Turning to `COCCN1CCC2(CCN(CC3CC3)CC2)C1=O`, the cytotoxicity at 10 µM was 7.55%.

As to `CC(=O)N1[C@H](Cn2cncn2)C[C@@H]2CN(C(=O)c3ccoc3)CC[C@@H]21`, the cytotoxicity at 10 µM was -3.42%.

Regarding `CCCS(=O)(=O)c1ncc(CN2CCC(CO)CC2)n1CC1CCCO1` (configuration not stated), the cytotoxicity at 10 µM worked out at 7%.

In the case of `O=C(CCc1nc(Cl)n[nH]1)NC1CCCN(C2Cc3ccccc3C2)C1` (configuration not stated), the cytotoxicity at 10 µM was -18.9%.

`O=C(NCc1ccco1)[C@@H]1CCO[C@@H]2CCN(c3ccncn3)C[C@H]21`: the cytotoxicity at 10 µM was 0.118%.

Regarding `CN(C)CCCNC(=O)c1ccc(Cl)cc1Cl`, the cytotoxicity at 10 µM was -21%.

`CC(=O)NCC(=O)N1CCc2nc(-c3ccccc3)nc(C)c2CC1`: the cytotoxicity at 10 µM was -2.54%.

`CN(Cc1ccco1)[C@@H]1CN(Cc2ccncc2)C[C@@H]2CCCO[C@@H]21`: the cytotoxicity at 10 µM was found to be 0.361%.

Turning to `CCc1noc(C)c1C(=O)N1CCCC1c1c(C)nn(C)c1OC` (configuration not stated), the cytotoxicity at 10 µM was -12.1%.

For the molecule `Cc1nn(C)c(N(C)C)c1CNCc1ccc2c(c1)OCO2`, the cytotoxicity at 10 µM is -2.51%.

Take `O=C(Cc1cccc2cccnc12)N1CCCN(c2cccnn2)CC1`: the cytotoxicity at 10 µM was -5.1%.

With `Cc1cccc(CN2CCc3c(CNC(=O)CC#N)nn(C)c3C2)n1`, the cytotoxicity at 10 µM is 4.89%.

The record behind these values is ChEMBL document CHEMBL4513216, “Probing the Open Global Health Chemical Diversity Library for Multistage-Active Starting Points for Next-Generation Antimalarials” (ACS Infect Dis, 2020).
